Laboratory results: ChEMBL document CHEMBL1150273, “Aza-peptidyl Michael acceptors. A new class of potent and selective inhibitors of asparaginyl endopeptidases (legumains) from evolutionarily diverse pathogens” (J Med Chem, 2008)
pIC50: −log10 of the molar value.

Tests used:
[1] = Inhibition of Trichomonas vaginalis G3 AE1 expressed in Pichia pastoris after 20 mins
How it was run: (§1)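 Recombinant AE zymogens expressed in Pichia pastoris; SmAE and TvAE1 autoactivated in 0.5 M sodium acetate, 4 mM DTT, pH 4.5, 37 °C, 3 h to overnight; IrAE used without activation. Buffer 0.1 M citrate phosphate, 4 mM DTT, pH 6.8 (SmAE, TvAE1) or pH 5.5 (IrAE). Inhibitor 2.0–0.0002 µM final, 20 min preincubation at room temperature; 10 µM final Cbz-Ala-Ala-Asn-AMC, 20 min; IC50 from RFU/min vs concentration.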

[2] = Inhibition of Ixodes ricinus AE expressed in Pichia pastoris after 20 mins; how it was run: as §1
[3] = Inhibition of Schistosoma mansoni AE expressed in Pichia pastoris after 20 mins; how it was run: as §1
[4] = tested on: Schistosoma mansoni; assay: Inhibition of Schistosoma mansoni AE assessed as ratio of pseudo-first-order inhibition rate constant to inhibitor concentration
How it was run: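 Autoactivated recombinant SmAE added to six inhibitor concentrations (0–1 µM final) in 0.1 M citrate phosphate, 2 mM DTT, pH 6.8 with 20 µM Cbz-Ala-Ala-Asn-AMC; progress followed every 2 s for 30 min at 25 °C (ex 355, em 460 nm); kobs/[I] by nonlinear regression, corrected for substrate by factor 1.33.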

| pIC50 [1] | Compound | pIC50 [2] | pIC50 [3] | Ratio [4] |
| --- | --- | --- | --- | --- |
| 5.30 | C[C@H](NC(=O)OCc1ccccc1)C(=O)N[C@@H](C)C(=O)NN(CC(N)=O)C(=O)/C=C/C(=O)N(Cc1ccco1)Cc1ccco1 | 4.82 | 6.05 |  |
| 8.46 | C[C@H](NC(=O)OCc1ccccc1)C(=O)N[C@@H](C)C(=O)NN(CC(N)=O)C(=O)/C=C/C(=O)N1CCCc2ccccc21 | 8.40 | 7.15 |  |
| 8.00 | C[C@H](NC(=O)OCc1ccccc1)C(=O)N[C@@H](C)C(=O)NN(CC(N)=O)C(=O)/C=C/C(=O)N1CCc2ccccc2C1 | 7.60 | 6.70 |  |
| 6.00 | CCCCN(CCCC)C(=O)/C=C/C(=O)N(CC(N)=O)NC(=O)[C@H](C)NC(=O)[C@H](C)NC(=O)OCc1ccccc1 | 7.00 | 6.26 |  |
| 7.70 | C[C@H](NC(=O)OCc1ccccc1)C(=O)N[C@@H](C)C(=O)NN(CC(N)=O)C(=O)/C=C/C(=O)N1Cc2ccccc2C1 | 8.35 | 6.52 |  |
| > 9.00 | C[C@H](NC(=O)OCc1ccccc1)C(=O)N[C@@H](C)C(=O)NN(CC(N)=O)C(=O)/C=C/C(=O)N(Cc1ccccc1)Cc1cccc2ccccc12 | 8.22 | 7.21 | 6180 M⁻¹ s⁻¹ |
| 8.22 | C[C@H](NC(=O)OCc1ccccc1)C(=O)N[C@@H](C)C(=O)NN(CC(N)=O)C(=O)/C=C/C(=O)N(Cc1ccccc1)Cc1ccc2ccccc2c1 | 8.10 | 7.15 | 6100 M⁻¹ s⁻¹ |
| 8.30 | C[C@H](NC(=O)OCc1ccccc1)C(=O)N[C@@H](C)C(=O)NN(CC(N)=O)C(=O)/C=C/C(=O)N(C)c1ccccc1 | 8.74 | 7.22 |  |
| 7.12 | C[C@H](NC(=O)OCc1ccccc1)C(=O)N[C@@H](C)C(=O)NN(CC(N)=O)C(=O)/C=C/C(=O)NCc1ccc(F)cc1 | 6.60 | 6.10 |  |
| > 9.00 | C[C@H](NC(=O)OCc1ccccc1)C(=O)N[C@@H](C)C(=O)NN(CC(N)=O)C(=O)/C=C/C(=O)N(Cc1ccccc1)c1ccccc1 | > 9.00 | 7.15 |  |
| 5.10 | C[C@H](NC(=O)OCc1ccccc1)C(=O)N[C@@H](C)C(=O)NN(CC(N)=O)C(=O)/C=C/c1cccnc1 | 4.82 | < 5.70 |  |
| > 9.00 | C[C@H](NC(=O)OCc1ccccc1)C(=O)N[C@@H](C)C(=O)NN(CC(N)=O)C(=O)/C=C/C(=O)N(Cc1ccccc1)Cc1ccc(F)cc1 | 6.15 | 7.22 |  |
| 7.70 | C[C@H](NC(=O)OCc1ccccc1)C(=O)N[C@@H](C)C(=O)NN(CC(N)=O)C(=O)/C=C/C(=O)Nc1ccccc1 | 8.00 | 6.15 |  |
|  | C[C@H](NC(=O)OCc1ccccc1)C(=O)N[C@@H](C)C(=O)NN(CC(N)=O)C(=O)/C=C/c1ccco1 | 5.12 | < 5.70 |  |
| 7.10 | C[C@H](NC(=O)OCc1ccccc1)C(=O)N[C@@H](C)C(=O)NN(CC(N)=O)C(=O)/C=C/C(=O)N(C)C(Cc1ccccc1)C(=O)N(C)CCc1ccccc1 (some centres not stated) | 6.52 | 6.12 |  |
| 8.00 | C[C@H](NC(=O)OCc1ccccc1)C(=O)N[C@@H](C)C(=O)NN(CC(N)=O)C(=O)/C=C/C(=O)N1CC=C(c2ccccc2)CC1 | 7.07 | 6.12 |  |
| > 8.00 | CCOC(=O)/C=C/C(=O)N(CC(N)=O)NC(=O)[C@H](C)NC(=O)[C@H](C)NC(=O)CCCC[C@@H]1SC[C@@H]2NC(=O)N[C@@H]21 | 8.55 | 8.00 |  |
| 8.00 | C[C@H](NC(=O)OCc1ccccc1)C(=O)N[C@@H](C)C(=O)NN(CC(N)=O)C(=O)/C=C/C(=O)NCc1ccccc1 | 6.70 | 6.00 |  |
| 7.30 | C[C@H](NC(=O)OCc1ccccc1)C(=O)N[C@@H](C)C(=O)NN(CC(N)=O)C(=O)/C=C/C(=O)N(C)CCc1ccccc1 |  | 6.22 |  |
| 6.30 | C[C@H](NC(=O)OCc1ccccc1)C(=O)N[C@@H](C)C(=O)NN(CC(N)=O)C(=O)/C=C/C(=O)N1CCCCC1 |  | 6.00 |  |
| 8.64 | COc1ccc(CN(Cc2ccccc2)C(=O)/C=C/C(=O)N(CC(N)=O)NC(=O)[C@H](C)NC(=O)[C@H](C)NC(=O)OCc2ccccc2)cc1 | 7.92 | 7.05 |  |
